Measured values from ChEMBL document CHEMBL4011598, “Sulfonamides as Selective NaV1.7 Inhibitors: Optimizing Potency and Pharmacokinetics While Mitigating Metabolic Liabilities” (J Med Chem, 2017).
≈ marks a conversion by molar mass, not a printed value. Calls of active or inactive are those of the source. No cut-off for these calls is given here.

Columns and labels:
[1] = Volume of distribution at steady state in rat at 0.5 mg/kg, iv; assay type: ADME, organism-based; conditions: in vivo, read-out: Vdss
How it was run: (§1)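 Male rats given a single 0.5 mg/kg iv dose in DMSO. Unbound clearance (CLu) is total clearance divided by fu, the unbound fraction in plasma.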

[2] = Half life in dog at 0.25 mg/kg, iv; assay type: ADME, organism-based, Canis lupus familiaris; conditions: in vivo
How it was run: (§2)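 Male dogs received a single 0.25 mg/kg iv dose in DMSO. Unbound clearance (CLu) is total clearance divided by fu, the unbound fraction in plasma.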

[3] = Total clearance in dog at 0.25 mg/kg, iv; assay type: ADME, organism-based, Canis lupus familiaris; conditions: in vivo; how it was run: as §2
[4] = Aqueous solubility of the compound in PBS after 48 hrs by shake flask method; assay type: physicochemical
[5] = Half life in rat at 0.5 mg/kg, iv; assay type: ADME, organism-based; conditions: in vivo; how it was run: as §1
[6] = system: Plasma; assay: Unbound plasma concentration in C57Bl/6 mouse at 30 mg/kg, po; assay type: ADME, organism-based; conditions: in vivo
[7] = target: T1, Cytochrome P450 3A4 (Homo sapiens, UniProt P08684); assay: Induction of CYP3A4 in human hepatocytes at 10 uM relative to rifampicin
T1 sequence (P08684 whole entry): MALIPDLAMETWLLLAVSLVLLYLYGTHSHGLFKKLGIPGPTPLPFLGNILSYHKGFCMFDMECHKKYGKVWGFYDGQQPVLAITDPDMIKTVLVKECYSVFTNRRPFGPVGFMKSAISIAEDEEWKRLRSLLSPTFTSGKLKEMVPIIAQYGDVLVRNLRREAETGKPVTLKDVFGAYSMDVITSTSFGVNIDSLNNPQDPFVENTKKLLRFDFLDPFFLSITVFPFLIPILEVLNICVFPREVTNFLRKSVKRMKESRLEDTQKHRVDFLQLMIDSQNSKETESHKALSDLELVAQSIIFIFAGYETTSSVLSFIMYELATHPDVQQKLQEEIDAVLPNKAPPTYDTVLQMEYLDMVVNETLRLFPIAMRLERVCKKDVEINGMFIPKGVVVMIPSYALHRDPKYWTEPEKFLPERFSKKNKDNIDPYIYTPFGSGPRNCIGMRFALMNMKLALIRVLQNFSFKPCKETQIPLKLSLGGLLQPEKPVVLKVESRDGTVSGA

[8] = system: Rattus norvegicus; assay: Unbound clearance in rat at 0.5 mg/kg, iv; assay type: ADME, organism-based; conditions: in vivo; how it was run: as §1
[9] = system: Mus musculus; assay: Antipruriceptive activity in C57Bl/6 mouse assessed as reduction in number of histamine-induced scratching bouts at 30 to 300 mg/kg, po administered 4 hrs prior to histamine challenge measured over 15 mins; assay type: functional, organism-based
[10] = AUC in rat at 10 mg/kg, po; assay type: ADME, organism-based; conditions: in vivo
[11] = system: Plasma; assay: Total plasma concentration in C57Bl/6 mouse at 100 mg/kg, po; assay type: ADME, organism-based; conditions: in vivo
[12] = Oral bioavailability in rat at 10 mg/kg; assay type: ADME, organism-based; conditions: in vivo
[13] = target: Sodium channel protein type 9 subunit alpha (Rattus norvegicus, UniProt O08562); assay: Inhibition of rat Nav1.7 expressed in HEK293T cells incubated for 3 to 5 mins at -125 mV holding potential by electrophysiology assay; assay type: cell-based
[14] = AUC in dog at 2 mg/kg, po; assay type: ADME, organism-based, Canis lupus familiaris; conditions: in vivo
[15] = Intrinsic clearance in human liver microsomes at 1 uM after 1 to 40 mins in presence of NADPH by LC-MS/MS analysis; assay type: ADME, microsome; conditions: read-out: CLH
[16] = target: Voltage-gated inwardly rectifying potassium channel KCNH2 (Homo sapiens, UniProt Q12809); assay: Inhibition of human hERG by patch clamp method
Sequence of Voltage-gated inwardly rectifying potassium channel KCNH2 (Q12809 whole entry): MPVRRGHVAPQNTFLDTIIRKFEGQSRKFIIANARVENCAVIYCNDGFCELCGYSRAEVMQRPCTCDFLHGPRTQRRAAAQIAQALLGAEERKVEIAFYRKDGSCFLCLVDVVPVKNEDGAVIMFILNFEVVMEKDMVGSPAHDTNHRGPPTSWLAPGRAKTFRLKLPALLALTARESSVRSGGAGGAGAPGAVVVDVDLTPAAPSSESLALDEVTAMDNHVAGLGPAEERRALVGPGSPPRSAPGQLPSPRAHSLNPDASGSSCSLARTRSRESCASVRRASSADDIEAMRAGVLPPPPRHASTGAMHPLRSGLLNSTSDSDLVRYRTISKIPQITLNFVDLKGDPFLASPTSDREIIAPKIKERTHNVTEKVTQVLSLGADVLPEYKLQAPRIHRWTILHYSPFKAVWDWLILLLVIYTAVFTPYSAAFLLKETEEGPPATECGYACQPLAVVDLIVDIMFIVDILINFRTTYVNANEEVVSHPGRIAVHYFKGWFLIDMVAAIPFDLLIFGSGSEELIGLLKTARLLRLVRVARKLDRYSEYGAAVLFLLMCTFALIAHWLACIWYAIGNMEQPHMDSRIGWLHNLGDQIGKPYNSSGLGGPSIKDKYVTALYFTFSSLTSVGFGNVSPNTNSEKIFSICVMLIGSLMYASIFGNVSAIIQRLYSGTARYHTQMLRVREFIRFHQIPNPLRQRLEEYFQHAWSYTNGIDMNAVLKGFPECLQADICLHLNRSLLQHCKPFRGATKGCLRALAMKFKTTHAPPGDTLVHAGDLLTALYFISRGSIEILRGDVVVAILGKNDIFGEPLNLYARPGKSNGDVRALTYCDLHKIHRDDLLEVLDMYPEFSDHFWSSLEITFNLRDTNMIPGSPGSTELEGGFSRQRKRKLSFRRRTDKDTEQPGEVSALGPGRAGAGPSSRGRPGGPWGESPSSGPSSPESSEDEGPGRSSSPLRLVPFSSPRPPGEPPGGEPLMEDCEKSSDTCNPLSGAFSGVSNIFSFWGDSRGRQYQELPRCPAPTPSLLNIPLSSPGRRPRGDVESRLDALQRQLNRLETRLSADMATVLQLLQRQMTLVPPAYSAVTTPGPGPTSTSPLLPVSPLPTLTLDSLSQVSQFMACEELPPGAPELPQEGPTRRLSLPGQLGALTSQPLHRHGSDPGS

[17] = Tmax in dog at 2 mg/kg, po; assay type: ADME, organism-based, Canis lupus familiaris; conditions: in vivo
[18] = target: Sodium channel protein type 4 subunit alpha (Homo sapiens, UniProt P35499); assay: Inhibition of human Nav1.4 expressed in HEK293 cells assessed as reduction in peak inward current by ionworks quattro electrophysiology assay; assay type: cell-based
[19] = target: T2, Sodium channel protein type 9 subunit alpha (Homo sapiens, UniProt Q15858); assay: Inhibition of human Nav1.7 expressed in HEK293 cells incubated for 3 to 5 mins at -125 mV holding potential by electrophysiology assay; assay type: cell-based
T2 sequence (Q15858 whole entry): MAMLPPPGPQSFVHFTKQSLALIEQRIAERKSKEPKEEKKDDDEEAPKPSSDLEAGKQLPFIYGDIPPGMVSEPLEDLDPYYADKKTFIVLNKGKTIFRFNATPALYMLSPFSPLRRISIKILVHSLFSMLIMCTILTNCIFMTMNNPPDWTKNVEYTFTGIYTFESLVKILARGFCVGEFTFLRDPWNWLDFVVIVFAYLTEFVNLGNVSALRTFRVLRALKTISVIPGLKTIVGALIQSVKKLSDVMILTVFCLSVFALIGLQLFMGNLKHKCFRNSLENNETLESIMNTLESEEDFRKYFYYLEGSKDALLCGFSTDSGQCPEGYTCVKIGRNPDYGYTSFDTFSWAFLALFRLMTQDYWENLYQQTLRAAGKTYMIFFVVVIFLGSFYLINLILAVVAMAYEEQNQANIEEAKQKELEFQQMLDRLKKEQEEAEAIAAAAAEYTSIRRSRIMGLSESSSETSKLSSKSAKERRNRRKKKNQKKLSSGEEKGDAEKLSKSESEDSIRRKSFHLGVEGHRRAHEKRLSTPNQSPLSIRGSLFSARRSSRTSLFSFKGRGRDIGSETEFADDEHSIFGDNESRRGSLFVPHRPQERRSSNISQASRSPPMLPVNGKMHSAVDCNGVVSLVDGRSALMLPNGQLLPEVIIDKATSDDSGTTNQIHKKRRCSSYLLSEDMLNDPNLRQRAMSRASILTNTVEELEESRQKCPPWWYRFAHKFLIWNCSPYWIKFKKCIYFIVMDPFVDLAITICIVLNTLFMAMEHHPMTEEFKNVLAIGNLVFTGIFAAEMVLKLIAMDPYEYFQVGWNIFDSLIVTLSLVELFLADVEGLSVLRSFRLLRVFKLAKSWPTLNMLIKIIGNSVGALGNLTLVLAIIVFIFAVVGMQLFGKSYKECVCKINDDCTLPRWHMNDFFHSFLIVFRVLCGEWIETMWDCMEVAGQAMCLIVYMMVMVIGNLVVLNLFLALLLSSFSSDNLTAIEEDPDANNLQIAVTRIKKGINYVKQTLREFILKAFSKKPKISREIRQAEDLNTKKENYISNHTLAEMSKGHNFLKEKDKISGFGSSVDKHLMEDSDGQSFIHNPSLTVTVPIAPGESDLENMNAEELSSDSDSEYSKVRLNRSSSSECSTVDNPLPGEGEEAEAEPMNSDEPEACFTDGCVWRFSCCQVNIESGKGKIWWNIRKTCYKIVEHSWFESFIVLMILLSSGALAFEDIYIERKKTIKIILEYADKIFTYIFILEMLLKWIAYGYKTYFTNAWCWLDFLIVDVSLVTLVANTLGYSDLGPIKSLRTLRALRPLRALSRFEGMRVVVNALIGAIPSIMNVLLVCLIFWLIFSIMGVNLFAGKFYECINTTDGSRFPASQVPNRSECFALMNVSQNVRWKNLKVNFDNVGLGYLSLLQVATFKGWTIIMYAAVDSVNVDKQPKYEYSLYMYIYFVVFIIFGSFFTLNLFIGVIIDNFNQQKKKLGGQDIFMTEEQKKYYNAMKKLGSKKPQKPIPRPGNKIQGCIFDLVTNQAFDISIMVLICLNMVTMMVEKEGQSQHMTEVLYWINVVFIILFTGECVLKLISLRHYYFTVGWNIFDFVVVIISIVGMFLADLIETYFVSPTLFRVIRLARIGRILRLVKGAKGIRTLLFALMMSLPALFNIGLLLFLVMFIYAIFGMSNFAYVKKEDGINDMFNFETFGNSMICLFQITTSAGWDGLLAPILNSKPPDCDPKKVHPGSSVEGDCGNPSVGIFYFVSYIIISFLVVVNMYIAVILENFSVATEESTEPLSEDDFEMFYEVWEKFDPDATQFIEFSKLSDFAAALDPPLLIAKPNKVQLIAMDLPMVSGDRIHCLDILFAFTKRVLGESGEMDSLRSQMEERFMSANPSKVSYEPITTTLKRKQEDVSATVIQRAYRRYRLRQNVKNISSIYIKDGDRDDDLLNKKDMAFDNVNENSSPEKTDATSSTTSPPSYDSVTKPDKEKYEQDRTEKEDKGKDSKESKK

[20] = target: T3, PXR (NR1I2) (Homo sapiens, UniProt O75469); assay: Activation of human PXR at 10 uM in presence of rifampicin; assay type: ADME; conditions: read-out: Activity
T3 sequence (O75469 whole entry): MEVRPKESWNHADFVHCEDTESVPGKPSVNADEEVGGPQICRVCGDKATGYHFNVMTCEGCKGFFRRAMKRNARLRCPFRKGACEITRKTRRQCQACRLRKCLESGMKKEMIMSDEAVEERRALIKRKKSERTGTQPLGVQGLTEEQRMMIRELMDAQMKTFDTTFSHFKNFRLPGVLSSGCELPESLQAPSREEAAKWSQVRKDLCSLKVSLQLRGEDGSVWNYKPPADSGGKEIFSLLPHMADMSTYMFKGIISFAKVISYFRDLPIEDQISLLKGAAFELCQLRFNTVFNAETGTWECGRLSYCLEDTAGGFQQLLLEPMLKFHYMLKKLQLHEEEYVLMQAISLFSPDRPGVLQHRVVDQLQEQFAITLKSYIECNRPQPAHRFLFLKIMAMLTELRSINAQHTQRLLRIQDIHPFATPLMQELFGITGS

[21] = Unbound fraction in mouse plasma at 5 uM by LC-MS/MS method; assay type: ADME, cell-free
[22] = target: Sodium channel protein type 1 subunit alpha (Homo sapiens, UniProt P35498); assay: Inhibition of human Nav1.1 expressed in HEK293 cells assessed as reduction in peak inward current by ionworks quattro electrophysiology assay; assay type: cell-based
[23] = Ratio of unbound plasma concentration in C57Bl/6 mouse at 300 mg/kg, po to IC50 for human Nav1.7 at -125 mV holding potential
[24] = target: T1, Cytochrome P450 3A4; assay: Inhibition of CYP3A4 (unknown origin); assay type: ADME
[25] = Oral bioavailability in dog at 2 mg/kg; assay type: ADME, organism-based, Canis lupus familiaris; conditions: in vivo
[26] = target: Sodium channel protein type 8 subunit alpha (Homo sapiens, UniProt Q9UQD0); assay: Inhibition of human Nav1.6 expressed in HEK293 cells assessed as reduction in peak inward current by ionworks quattro electrophysiology assay; assay type: cell-based
[27] = Intrinsic clearance in rat liver microsomes at 1 uM after 1 to 40 mins in presence of NADPH by LC-MS/MS analysis; assay type: ADME, microsome; conditions: read-out: CLH
[28] = system: Plasma; assay: Total plasma concentration in C57Bl/6 mouse at 30 mg/kg, po; assay type: ADME, organism-based; conditions: in vivo
[29] = system: Plasma; assay: Unbound plasma concentration in C57Bl/6 mouse at 100 mg/kg, po; assay type: ADME, organism-based; conditions: in vivo
[30] = target: Sodium channel protein type 9 subunit alpha (Mus musculus, UniProt Q62205); assay: Inhibition of mouse Nav1.7 expressed in HEK293 cells incubated for 3 to 5 mins at -125 mV holding potential by electrophysiology assay; assay type: cell-based
[31] = system: Plasma; assay: Unbound plasma concentration in C57Bl/6 mouse at 300 mg/kg, po; assay type: ADME, organism-based; conditions: in vivo
[32] = target: T2, Sodium channel protein type 9 subunit alpha; assay: Inhibition of human Nav1.7 expressed in HEK293 cells assessed as reduction in peak inward current by ionworks quattro electrophysiology assay; assay type: cell-based
[33] = Total clearance in rat at 0.5 mg/kg, iv; assay type: ADME, organism-based; conditions: in vivo; how it was run: as §1
[34] = Volume of distribution at steady state in dog at 0.25 mg/kg, iv; assay type: ADME, organism-based, Canis lupus familiaris; conditions: in vivo, read-out: Vdss; how it was run: as §2
[35] = target: Sodium channel protein type 3 subunit alpha (Homo sapiens, UniProt Q9NY46); assay: Inhibition of human Nav1.3 expressed in CHO cells assessed as reduction in peak inward current by ionworks quattro electrophysiology assay; assay type: cell-based
[36] = target: Cytochrome P450 2C9 (Homo sapiens, UniProt P11712); assay: Inhibition of CYP2C9 (unknown origin); assay type: ADME
Sequence of Cytochrome P450 2C9 (P11712 whole entry): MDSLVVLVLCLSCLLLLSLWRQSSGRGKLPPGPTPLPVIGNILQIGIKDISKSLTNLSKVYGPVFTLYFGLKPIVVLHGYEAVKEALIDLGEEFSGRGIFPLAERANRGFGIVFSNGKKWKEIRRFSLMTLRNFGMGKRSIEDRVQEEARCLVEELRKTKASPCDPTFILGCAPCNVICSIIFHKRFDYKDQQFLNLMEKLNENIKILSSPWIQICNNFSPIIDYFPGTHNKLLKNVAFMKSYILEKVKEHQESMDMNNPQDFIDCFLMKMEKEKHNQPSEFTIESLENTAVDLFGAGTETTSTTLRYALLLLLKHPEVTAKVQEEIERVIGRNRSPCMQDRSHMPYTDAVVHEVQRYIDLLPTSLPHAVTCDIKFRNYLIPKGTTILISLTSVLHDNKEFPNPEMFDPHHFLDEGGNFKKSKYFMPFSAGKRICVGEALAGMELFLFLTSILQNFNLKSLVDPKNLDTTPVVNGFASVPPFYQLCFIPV

[37] = system: Canis familiaris; assay: Unbound clearance in dog at 0.25 mg/kg, iv; assay type: ADME, organism-based, Canis lupus familiaris; conditions: in vivo; how it was run: as §2
[38] = system: Plasma; assay: Total plasma concentration in C57Bl/6 mouse at 300 mg/kg, po; assay type: ADME, organism-based; conditions: in vivo

- Vd [1]: 2.1 L/kg
- half-life [2]: 20 h
- clearance [3]: 0.383 mL/min/kg
- solubility thermodynamic at 48 h [4]: 432 µM (≈ 235 µg/mL)
- half-life [5]: 6.2 h
- Cp(f) [6]: 0.246 µM
- Activity [7]: 7%
- CL free [8]: 433 mL/min/kg
- AUC [10]: 44.2 µM·h
- concentration [11]: 106 µM
- bioavailability [12]: 54%
- IC50 [13]: 4 µM
- AUC [14]: 101 µM·h
- microsomal CLint at 1 µM [15]: < 14 µL/min/mg
- Tmax [17]: 2 h
- IC50 [18]: 12 µM
- IC50 [19]: 0.036 µM
- activity at 10 µM [20]: 1%
- fraction unbound at 5 µM [21]: 0.0116
- IC50 [22]: 17 µM
- IC50 [24]: > 15 µM
- bioavailability [25]: 63%
- IC50 [26]: 16 µM
- microsomal CLint at 1 µM [27]: < 14 µL/min/mg
- concentration [28]: 21.2 µM
- Cp(f) [29]: 1.23 µM
- IC50 [30]: 0.036 µM
- Cp(f) [31]: 1.59 µM
- IC50 [32]: 0.017 µM
- clearance [33]: 3.83 mL/min/kg
- Vd [34]: 0.56 L/kg
- IC50 [35]: 6.9 µM
- IC50 [36]: 0.43 µM
- CL free [37]: 60 mL/min/kg
- concentration [38]: 137 µM
SMILES: COc1cc(-c2cccc(C(F)(F)F)c2)c(F)cc1-c1nccc2cc(S(=O)(=O)Nc3ccon3)ccc12
- Activity [9]: Active
- IC50 [16]: > 10 µM
- Ratio [23]: 45
